INS promoter act: TRM-6 insulin promoter activation; activation, % at 2 µM; 130,000 compounds, 0.81% hits; TRM-6 cells, insulin promoter eGFP reporter, imaging; plate-scaled: unstimulated 0, stimulated control 100;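 active = activation at 2 µM above a set limit, confirmed on inspection of the cell images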;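 note: share of cells whose green reporter signal exceeds an intensity cutoff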
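Test system: human fetal islet-derived TRM-6 cells with tamoxifen-inducible insulin promoter–eGFP reporter; schedule: overnight tamoxifen, then two-day compound incubation at 37 °C; measured by: high-content imaging of fixed cells with Hoechst nuclear stain; evaluation: percent cells above green-intensity threshold, converted to percent activation versus plate controls; control set: stimulated and unstimulated wells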
Of the large screens only hits and unclear results are named; the others gave an inactive call; [ ] = remark or other dose. This excerpt belongs to a sample that is enriched for hits.

COc1ccc(N2C(=O)CC(Nc3cccc(C(C)=O)c3)C2=O)cc1OC (configuration not stated)	none
COc1cc(Br)cc(-c2nc3c(c(=O)[nH]c(=O)n3Cc3ccccc3)n2C)c1O	none
COc1cc(/C=N/NC(=O)CSCc2ccc([N+](=O)[O-])cc2)cc(OC)c1OC	none
Cc1cnc(C(=O)Nc2ccccc2F)cn1	none
N#C/C(=C/c1ccc(N2CCOCC2)c([N+](=O)[O-])c1)C(N)=O	none
Cc1cc(N2CCOCC2)c(F)cc1C(=O)c1ccccc1	none
COCCNC(=O)C(c1c[nH]c2ccccc12)N(C(=O)c1snc(C(N)=O)c1N)c1cccc(OC)c1 (configuration not stated)	none
COCCCNC(=O)C1CC(=O)N(Cc2ccc(OC)cc2)C1 (configuration not stated)	none
N#CCCn1cc(/C=C2\NC(=S)N(c3ccccc3)C2=O)c(-c2ccc(-c3ccccc3)cc2)n1	none
O=C(OCc1nnc(-c2ccccc2)o1)c1cccnc1Cl	none
CCN1C(=O)/C(=C\N2CCN(C)CC2)SC1=S	none
O=c1c2ccccc2oc2nc3ccn(Cc4ccncc4)c(=O)c3cc12	none
COc1ccc(C(=O)NC(=O)COC(=O)C2COc3ccccc3O2)cc1 (configuration not stated)	none
Nc1nc(CSc2nnnn2-c2ccccc2)nc(N2CCCc3ccccc32)n1	INS promoter act 447
Cc1[nH]c(=O)[nH]c(=O)c1S(=O)(=O)N1CCC(C(=O)N2CCN(Cc3ccccc3)CC2)CC1	none
COc1ccc(C2CC(=O)NC3=C2C(=O)CCC3)cc1Cl (configuration not stated)	none
COc1ccc(CCn2c(N3CCOCC3)nc3c2c(=O)[nH]c(=O)n3C)cc1	INS promoter act 100
CCc1ccc(OCC(=O)NC(NC(=S)Nc2ccc(Cl)cc2)C(Cl)(Cl)Cl)cc1 (configuration not stated)	none
Cn1c(SCC(=O)NCc2ccco2)nnc1-c1ccccc1	INS promoter act 437.1
Cc1cc(C(=O)C(=O)O)c(C)n1-c1ccc(Cl)cc1	none
CSc1ccccc1NC(=O)CN(c1cccc(C)c1)S(C)(=O)=O	none
CCOc1cc(S(=O)(=O)NCc2ccc3c(c2)OCO3)c(C)cc1C	INS promoter act 141
Cc1cc(C)nc(NC(=O)CSc2nc3ccccc3o2)n1	none
Cc1ccc(S(=O)(=O)NCCNC(=O)C2CCCNC2=O)cc1 (configuration not stated)	none
O=C(O)c1ccccc1C(=O)N1CCN(C(=O)c2ccccc2Cl)CC1	none
CCN(CC)CCNC(=O)Cn1c(C)cc2ccccc2c1=O	none
C=CCn1c(-c2ccc(Cl)cc2)cnc1SC(C)C(=O)NC(N)=O (configuration not stated)	INS promoter act 357
CC(C)(C)C1CCC(OC(=O)C[N+]2(C)CCCCC2)CC1 (configuration not stated)	INS promoter act 200
CCCc1cc(=O)oc2cc(Oc3ncccn3)ccc12	INS promoter act 154
Cc1ccc(C(=O)OCC(=O)N(C)C2CCS(=O)(=O)C2)cc1[N+](=O)[O-] (configuration not stated)	none
Cc1ccccc1N(CC(N)=O)S(C)(=O)=O	none
CN(C)S(=O)(=O)c1cccc(NC(=S)NC(=O)C2CCCCC2)c1	none
Cn1nc(-c2ccccc2)c(CO)c1Oc1ccc(F)cc1	none
CN(C)c1nc(C#N)nc(N(C)C)n1	none
COc1cc(C2C(C(=O)c3ccc(C)o3)=C(O)C(=O)N2c2cc(C)on2)cc(Br)c1O (configuration not stated)	none
Cc1cc(NC(=O)c2ccc3c(c2)C(=O)N(C)C3=O)no1	none
COc1cc(OC)cc(C(=O)OCc2cc3ccccc3[nH]c2=O)c1	none
O=S(=O)(c1ccc(Br)s1)N1CCN(c2ccccc2)CC1	INS promoter act 575
COc1ccc(N(C(=O)Cn2nnc3ccccc32)C(C(=O)NC(C)(C)C)c2ccc(OC)c(O)c2)cc1 (configuration not stated)	none
C=C(Cl)COc1ccc2c(CCC)cc(=O)oc2c1	none
CN(C)S(=O)(=O)c1cccc(NC(=S)N(CCC#N)Cc2cccnc2)c1	INS promoter act 453.3
CN(C)C=Nc1nonc1-c1ncn[nH]1	none
CC(=O)c1ccc(NC(=O)NCc2ccc(F)cc2)cc1	INS promoter act 326
CCOc1ccc(NC(=O)CCn2cccc2)cc1	none
CCn1c(=NC(=O)CSC(C)=O)sc2cc(F)ccc21	INS promoter act 79
N#CC(C#N)=C1C=C2C=C(N3CCCCCC3)CCC2CC1 (configuration not stated)	INS promoter act 223
O=C1c2cccc3c(N4CCCCC4)ccc(c23)C(=O)N1c1ccc(Cl)cn1	none
CCOc1cc(C2c3c(-c4ccccc4)n[nH]c3C(=O)N2c2ccc(C(=O)O)cc2)ccc1O (configuration not stated)	none
CCOC(=O)CN1C(=O)S/C(=C/c2cc(C)n(C)c2C)C1=O	none
Cc1ccc(CNC(=O)CN(Cc2cccs2)C(=O)C2(C)CC(=O)N=C3C=CC=CN32)cc1 (configuration not stated)	none
O=C1c2cccc3c(O)ccc(c23)C(=O)N1Cc1ccccc1	INS promoter act 233
Cc1ncc(CSc2nnnn2-c2ccccc2)c(N)n1	none
C=CCn1c(=NC(=O)CN2C(=O)CCC2=O)sc2cc(S(N)(=O)=O)ccc21	none
Cc1ccc(C(=O)NCCc2nnc3ccc(SCC(=O)Nc4cc(C)on4)nn23)cc1	none
CCOc1ccc(NS(=O)(=O)c2ccc(OC)c(NC(=O)c3ccc4c(c3)OCCO4)c2)cc1	none
COc1ccccc1NC(=O)c1ccccc1-c1nc(-c2ccccc2OC)no1	INS promoter act 400
NC(=O)c1ccsc1NC(=O)c1ccc(S(=O)(=O)N2CCCc3ccccc32)cc1	none
COc1ccc(CNS(=O)(=O)c2cc(OCC(N)=O)c(C)cc2Cl)cc1	none
CCC(C)(C)NC(=O)CN(C(=O)CCC(=O)Nc1ccccn1)c1ccc(F)c(Cl)c1	none
O=c1cc(/N=C/c2coc3c(ccc4ccccc43)c2=O)[nH]c(=S)[nH]1	none
CN(C(=O)C12CC3CC(CC(C3)C1)C2)C1(C)CCS(=O)(=O)C1 (configuration not stated)	none
CCOc1ccccc1Nc1ncccc1C(=O)O	none
C=CCn1c(SCCOc2ccc(OC)cc2)nnc1C(C)NC(=O)c1ccc(OC)cc1 (configuration not stated)	none
CC1CCCCN1C(=O)CSc1nc(-c2ccccc2)cn1N (configuration not stated)	none
CCOC(=O)C(/C=C(\C#N)C(=O)OCC)=C(/N)N1CCN(c2c(C)cccc2C)CC1	none
O=C(CN1C(=O)CSc2ccc(S(=O)(=O)N3CCCCC3)cc21)NCc1cccnc1	none
COc1ccccc1NC(=O)c1cc(Cl)ccc1NC(=O)c1ccco1	none
O=C(C/C=N\OCc1ccc([N+](=O)[O-])cc1)Nc1ccc(F)cc1F	none
O=C(CSc1ncn(-c2ccccc2)n1)Nc1nccs1	none
COc1cc(/C=C2\S/C(=N/S(=O)(=O)c3ccc(C)cc3)NC2=O)c([N+](=O)[O-])cc1OC	INS promoter act 453
CC1CC(OCC(O)CN2CCN(Cc3ccccc3)CC2)CC(C)(C)C1 (configuration not stated)	none
NC(=O)c1ccccc1NS(=O)(=O)c1ccccc1	none
C[C@H](CO)NC(=O)[C@H](C)[C@H]1C[C@]1(C)[C@H](NC(=O)OCc1ccccc1)c1ccccc1	none
Cc1ccc(S(=O)(=O)N2CCCCC2C(=O)O)cc1 (configuration not stated)	none
CC(=O)Nc1ccc(NC(=O)C(C)O/N=C/c2cccc([N+](=O)[O-])c2)cc1 (configuration not stated)	none
CCOC(=O)c1cc2cc(OC)ccc2[nH]1	none
CCC(=O)N(Cc1ccco1)c1nc(-c2ccccc2)cs1	INS promoter act 136
CN(C(=O)COc1ccccc1C(=O)NCCc1ccccc1)c1ccccc1	none
COc1ccc(/C=C/c2ccc(=O)n(Cc3ccccc3)n2)cc1	none
O=C(CNC(=O)c1ccccc1)OCc1ccc([N+](=O)[O-])cc1	none
O=S1(=O)C=C(Sc2nnc(-c3ccccc3)o2)c2ccccc21	INS promoter act 270
CCOC(=O)N1CCC(N2CCN(S(=O)(=O)c3ccc4ccccc4c3)CC2)CC1	none

From PubChem BioAssay
